≈ marks a conversion by molar mass, not a printed value.
Columns and labels:
Assay type in all cases: functional
Streptococcus pneumoniae [1] = experiment: Antimicrobial activity against penicillin-resistant Streptococcus pneumoniae by agar dilution method
Summary of the method: (§1)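 Agar dilution MIC on Mueller-Hinton agar with 5% sheep blood, inocula 10^4 CFU/spot; amoxicillin-clavulanate combined 1:2; S. pneumoniae ATCC 49619 quality control each run.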

Streptococcus pneumoniae [2] = experiment: Antimicrobial activity against Streptococcus pneumoniae 19A by agar dilution method; summary of the method: as §1
Streptococcus pneumoniae [3] = experiment: Antimicrobial activity against penicillin-intermediate Streptococcus pneumoniae by agar dilution method
Streptococcus pneumoniae [4] = experiment: Antimicrobial activity against penicillin-susceptible Streptococcus pneumoniae by agar dilution method
Streptococcus pneumoniae [5] = experiment: Antimicrobial activity against Streptococcus pneumoniae isolate 3587 by agar dilution method
Streptococcus pneumoniae [6] = experiment: Antimicrobial activity against Streptococcus pneumoniae isolate 1394 by agar dilution method
Streptococcus pneumoniae [7] = experiment: Antimicrobial activity against Streptococcus pneumoniae isolate 3681 by agar dilution method; summary of the method: as §1
Streptococcus pneumoniae [8] = experiment: Antimicrobial activity against Streptococcus pneumoniae isolate 3412 by agar dilution method; summary of the method: as §1
Streptococcus pneumoniae [9] = experiment: Antimicrobial activity against Streptococcus pneumoniae isolate 1424 by agar dilution method; summary of the method: as §1
Streptococcus pneumoniae [10] = experiment: Antimicrobial activity against Streptococcus pneumoniae isolate 3455 by agar dilution method
Streptococcus pneumoniae [11] = experiment: Antimicrobial activity against Streptococcus pneumoniae isolate 4755 by agar dilution method; summary of the method: as §1
Streptococcus pneumoniae [12] = experiment: Antimicrobial activity against Streptococcus pneumoniae isolate 2688 by agar dilution method; summary of the method: as §1
Streptococcus pneumoniae [13] = experiment: Antimicrobial activity against Streptococcus pneumoniae 2 by time-kill analysis
Summary of the method: (§2)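 Time-kill in cation-adjusted Mueller-Hinton broth with 5% lysed horse blood; inocula 5 × 105 to 5 × 10^6 CFU/ml; drugs at MIC, 2× and 4× MIC; 35°C shaking water bath; viable counts at 0, 3, 6, 12, 24 h. Bactericidal = ≥3 log10 CFU/ml (99.9%) drop from original inoculum; 90%/99%/99.9% killing scored per strain.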

Streptococcus pneumoniae [14] = experiment: Antimicrobial activity against Streptococcus pneumoniae 5 by time-kill analysis
Summary of the method: as §2, with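 “12 and” for “12,”, “if” for “=”, “reduction” for “drop”, “90% and 99%” for “90%/99%/99.9%”, “also scored.” for “scored per strain.”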

Streptococcus pneumoniae [15] = experiment: Antimicrobial activity against Streptococcus pneumoniae isolate 3263 by agar dilution method
Streptococcus pneumoniae [16] = experiment: Antimicrobial activity against Streptococcus pneumoniae isolate 2617 by agar dilution method; summary of the method: as §1
Streptococcus pneumoniae [17] = experiment: Antimicrobial activity against Streptococcus pneumoniae isolate 1397 by agar dilution method; summary of the method: as §1
Streptococcus pneumoniae [18] = experiment: Antimicrobial activity against Streptococcus pneumoniae isolate 3791 by agar dilution method; summary of the method: as §1
Streptococcus pneumoniae [19] = experiment: Antimicrobial activity against Streptococcus pneumoniae isolate 1055 by agar dilution method
Streptococcus pneumoniae [20] = experiment: Antimicrobial activity against Streptococcus pneumoniae 6 by time-kill analysis; summary of the method: as §2
Streptococcus pneumoniae [21] = experiment: Antimicrobial activity against Streptococcus pneumoniae isolate 1147 by agar dilution method; summary of the method: as §1
Streptococcus pneumoniae [22] = experiment: Antimicrobial activity against Streptococcus pneumoniae isolate 3481 by agar dilution method; summary of the method: as §1
Streptococcus pneumoniae [23] = experiment: Antimicrobial activity against Streptococcus pneumoniae isolate 33 by agar dilution method; summary of the method: as §1
Streptococcus pneumoniae [24] = experiment: Antimicrobial activity against Streptococcus pneumoniae isolate 24 by agar dilution method
Streptococcus pneumoniae [25] = experiment: Antimicrobial activity against Streptococcus pneumoniae 7 by time-kill analysis; summary of the method: as §2
Streptococcus pneumoniae [26] = experiment: Antimicrobial activity against Streptococcus pneumoniae isolate 1564 by agar dilution method
Streptococcus pneumoniae [27] = experiment: Antimicrobial activity against Streptococcus pneumoniae isolate 3275 by agar dilution method; summary of the method: as §1
Streptococcus pneumoniae [28] = experiment: Antimicrobial activity against Streptococcus pneumoniae 10 by time-kill analysis; summary of the method: as §2
Streptococcus pneumoniae [29] = experiment: Antimicrobial activity against Streptococcus pneumoniae 1 by time-kill analysis
Summary of the method: as §2, with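 “12 and” for “12,”, “if” for “=”, “reduction” for “drop”, “90% and 99%” for “90%/99%/99.9%”, “also scored.” for “scored per strain.”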

Streptococcus pneumoniae [30] = experiment: Antimicrobial activity against Streptococcus pneumoniae isolate 1146 by agar dilution method; summary of the method: as §1
Streptococcus pneumoniae [31] = experiment: Antimicrobial activity against Streptococcus pneumoniae isolate 1384 by agar dilution method; summary of the method: as §1
Streptococcus pneumoniae [32] = experiment: Antimicrobial activity against Streptococcus pneumoniae isolate 3260 by agar dilution method
Streptococcus pneumoniae [33] = experiment: Antimicrobial activity against Streptococcus pneumoniae isolate 3346 by agar dilution method
Streptococcus pneumoniae [34] = experiment: Antimicrobial activity against Streptococcus pneumoniae 11 by time-kill analysis; summary of the method: as §2
Streptococcus pneumoniae [35] = experiment: Antimicrobial activity against Streptococcus pneumoniae isolate 37 by agar dilution method; summary of the method: as §1
Streptococcus pneumoniae [36] = experiment: Antimicrobial activity against Streptococcus pneumoniae isolate 3458 by agar dilution method
Streptococcus pneumoniae [37] = experiment: Antimicrobial activity against Streptococcus pneumoniae 8 by time-kill analysis; summary of the method: as §2
Streptococcus pneumoniae [38] = experiment: Antimicrobial activity against Streptococcus pneumoniae isolate 2686 by agar dilution method; summary of the method: as §1
Streptococcus pneumoniae [39] = experiment: Antimicrobial activity against Streptococcus pneumoniae isolate 3282 by agar dilution method
Streptococcus pneumoniae [40] = experiment: Antimicrobial activity against Streptococcus pneumoniae isolate 3374 by agar dilution method; summary of the method: as §1
Streptococcus pneumoniae [41] = experiment: Antimicrobial activity against Streptococcus pneumoniae isolate 2880 by agar dilution method; summary of the method: as §1
Streptococcus pneumoniae [42] = experiment: Antimicrobial activity against Streptococcus pneumoniae isolate 4747 by agar dilution method; summary of the method: as §1
Streptococcus pneumoniae [43] = experiment: Antimicrobial activity against Streptococcus pneumoniae isolate 2874 by agar dilution method; summary of the method: as §1
Streptococcus pneumoniae [44] = experiment: Antimicrobial activity against Streptococcus pneumoniae 12 by time-kill analysis; summary of the method: as §2
Streptococcus pneumoniae [45] = experiment: Antimicrobial activity against Streptococcus pneumoniae 4 by time-kill analysis; summary of the method: as §2
Streptococcus pneumoniae [46] = experiment: Antimicrobial activity against Streptococcus pneumoniae 9 by time-kill analysis
Summary of the method: as §2, with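 “12 and” for “12,”, “if” for “=”, “reduction” for “drop”, “90% and 99%” for “90%/99%/99.9%”, “also scored.” for “scored per strain.”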

Streptococcus pneumoniae [47] = experiment: Antimicrobial activity against Streptococcus pneumoniae 3 by time-kill analysis; summary of the method: as §2

`C[C@H]1COc2c(N3CCN(C)CC3)c(F)cc3c(=O)c(C(=O)O)cn1c23.C[C@H]1COc2c(N3CCN(C)CC3)c(F)cc3c(=O)c(C(=O)O)cn1c23.O` [LEVOFLOXACIN] was tested, and the MIC50 (Streptococcus pneumoniae [1]) was 1 µg/mL, the MIC90 (Streptococcus pneumoniae [1]) was 4 µg/mL and the MIC50 (Streptococcus pneumoniae [2]) was 2 µg/mL. The MIC90 (Streptococcus pneumoniae [2]) was 2 µg/mL, the MIC50 (Streptococcus pneumoniae [3]) was 1 µg/mL and the MIC90 (Streptococcus pneumoniae [3]) was 2 µg/mL. The MIC50 (Streptococcus pneumoniae [4]) was 1 µg/mL and the MIC90 (Streptococcus pneumoniae [4]) was 16 µg/mL.
Compound `C=CC1=C(C(=O)O)N2C(=O)[C@@H](NC(=O)/C(=N\O)c3csc(N)n3)[C@H]2SC1` [CEFDINIR] has an MIC (Streptococcus pneumoniae [5]) of 8 µg/mL (≈ 20.2 µM), an MIC (Streptococcus pneumoniae [6]) of 8 µg/mL (≈ 20.2 µM) and an MIC (Streptococcus pneumoniae [7]) of 8 µg/mL (≈ 20.2 µM). The MIC50 (Streptococcus pneumoniae [1]) was 8 µg/mL (≈ 20.2 µM), the MIC90 (Streptococcus pneumoniae [1]) was 8 µg/mL (≈ 20.2 µM) and the MIC (Streptococcus pneumoniae [8]) was 4 µg/mL (≈ 10.1 µM). The MIC (Streptococcus pneumoniae [9]) was 8 µg/mL (≈ 20.2 µM), the MIC (Streptococcus pneumoniae [10]) was 8 µg/mL (≈ 20.2 µM) and the MIC (Streptococcus pneumoniae [11]) was 4 µg/mL (≈ 10.1 µM). It also gave an MIC (Streptococcus pneumoniae [12]) of 16 µg/mL (≈ 40.5 µM), an MIC (Streptococcus pneumoniae [13]) of 0.06 µg/mL (≈ 0.152 µM) and an MIC (Streptococcus pneumoniae [14]) of 8 µg/mL (≈ 20.2 µM). For the same compound, the MIC (Streptococcus pneumoniae [15]) was 8 µg/mL (≈ 20.2 µM), the MIC (Streptococcus pneumoniae [16]) was 4 µg/mL (≈ 10.1 µM) and the MIC (Streptococcus pneumoniae [17]) was 4 µg/mL (≈ 10.1 µM). For the same compound, the MIC (Streptococcus pneumoniae [18]) was 8 µg/mL (≈ 20.2 µM), the MIC (Streptococcus pneumoniae [19]) was 8 µg/mL (≈ 20.2 µM) and the MIC (Streptococcus pneumoniae [20]) was 1 µg/mL (≈ 2.53 µM). For the same compound, the MIC (Streptococcus pneumoniae [21]) was 8 µg/mL (≈ 20.2 µM), the MIC (Streptococcus pneumoniae [22]) was 4 µg/mL (≈ 10.1 µM) and the MIC (Streptococcus pneumoniae [23]) was 8 µg/mL (≈ 20.2 µM). It also gave an MIC (Streptococcus pneumoniae [24]) of 4 µg/mL (≈ 10.1 µM), an MIC (Streptococcus pneumoniae [25]) of 4 µg/mL (≈ 10.1 µM) and an MIC (Streptococcus pneumoniae [26]) of 32 µg/mL (≈ 80.9 µM). The MIC (Streptococcus pneumoniae [27]) was 2 µg/mL (≈ 5.06 µM), the MIC (Streptococcus pneumoniae [28]) was 0.25 µg/mL (≈ 0.632 µM) and the MIC (Streptococcus pneumoniae [29]) was 0.12 µg/mL (≈ 0.303 µM). The MIC (Streptococcus pneumoniae [30]) was 8 µg/mL (≈ 20.2 µM), the MIC (Streptococcus pneumoniae [31]) was 8 µg/mL (≈ 20.2 µM) and the MIC (Streptococcus pneumoniae [32]) was 8 µg/mL (≈ 20.2 µM). The MIC50 (Streptococcus pneumoniae [3]) was 0.5 µg/mL (≈ 1.26 µM), the MIC90 (Streptococcus pneumoniae [3]) was 4 µg/mL (≈ 10.1 µM) and the MIC (Streptococcus pneumoniae [33]) was 8 µg/mL (≈ 20.2 µM). The MIC (Streptococcus pneumoniae [34]) was 4 µg/mL (≈ 10.1 µM), the MIC50 (Streptococcus pneumoniae [4]) was 0.06 µg/mL (≈ 0.152 µM) and the MIC90 (Streptococcus pneumoniae [4]) was 0.125 µg/mL (≈ 0.316 µM). For the same compound, the MIC (Streptococcus pneumoniae [35]) was 4 µg/mL (≈ 10.1 µM), the MIC (Streptococcus pneumoniae [36]) was 8 µg/mL (≈ 20.2 µM) and the MIC (Streptococcus pneumoniae [37]) was 16 µg/mL (≈ 40.5 µM). It also gave an MIC (Streptococcus pneumoniae [38]) of 8 µg/mL (≈ 20.2 µM), an MIC (Streptococcus pneumoniae [39]) of 8 µg/mL (≈ 20.2 µM) and an MIC (Streptococcus pneumoniae [40]) of 4 µg/mL (≈ 10.1 µM). For the same compound, the MIC (Streptococcus pneumoniae [41]) was 4 µg/mL (≈ 10.1 µM), the MIC (Streptococcus pneumoniae [42]) was 4 µg/mL (≈ 10.1 µM) and the MIC (Streptococcus pneumoniae [43]) was 8 µg/mL (≈ 20.2 µM). The MIC (Streptococcus pneumoniae [44]) was 4 µg/mL (≈ 10.1 µM), the MIC (Streptococcus pneumoniae [45]) was 16 µg/mL (≈ 40.5 µM) and the MIC (Streptococcus pneumoniae [46]) was 1 µg/mL (≈ 2.53 µM). For the same compound, the MIC (Streptococcus pneumoniae [47]) was 0.5 µg/mL (≈ 1.26 µM).
Work on `CC[C@H]1OC(=O)[C@H](C)C(=O)[C@H](C)[C@@H](O[C@@H]2O[C@H](C)C[C@H](N(C)C)[C@H]2O)[C@](C)(OC)C[C@@H](C)C(=O)[C@H](C)[C@H]2N(CCCCn3cnc(-c4cccnc4)c3)C(=O)O[C@]12C` [TELITHROMYCIN] yielded an MIC (Streptococcus pneumoniae [13]) of 0.008 µg/mL (≈ 0.00985 µM), an MIC (Streptococcus pneumoniae [14]) of 0.12 µg/mL (≈ 0.148 µM) and an MIC (Streptococcus pneumoniae [20]) of 0.004 µg/mL (≈ 0.00493 µM). For the same compound, the MIC (Streptococcus pneumoniae [25]) was 0.06 µg/mL (≈ 0.0739 µM), the MIC (Streptococcus pneumoniae [28]) was 0.008 µg/mL (≈ 0.00985 µM) and the MIC (Streptococcus pneumoniae [29]) was 0.03 µg/mL (≈ 0.0369 µM). For the same compound, the MIC (Streptococcus pneumoniae [34]) was 0.03 µg/mL (≈ 0.0369 µM), the MIC (Streptococcus pneumoniae [37]) was 0.12 µg/mL (≈ 0.148 µM) and the MIC (Streptococcus pneumoniae [44]) was 0.016 µg/mL (≈ 0.0197 µM). It also gave an MIC (Streptococcus pneumoniae [45]) of 0.008 µg/mL (≈ 0.00985 µM), an MIC (Streptococcus pneumoniae [46]) of 0.008 µg/mL (≈ 0.00985 µM) and an MIC (Streptococcus pneumoniae [47]) of 0.12 µg/mL (≈ 0.148 µM).

— ChEMBL document CHEMBL1649446, “Comparative antipneumococcal activities of sulopenem and other drugs” (2009)
